From PubChem BioAssay
Shown are actives, neighbours in structure and some others; about 10% of the full set was active somewhere.
PMI act satM6P: PMI (human) activation, high substrate; AID 1216; activation factor at 20 µM; P34949; coupled PMI enzyme assay, resazurin fluorescence, 20 min; active compounds read high; 1 = untreated enzyme, 0 = substrate-free blank; actives 0.34% (n = 190,000);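 active = activation factor of 2 or more at 20 µM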
Target sequence (P34949 whole entry, looked up): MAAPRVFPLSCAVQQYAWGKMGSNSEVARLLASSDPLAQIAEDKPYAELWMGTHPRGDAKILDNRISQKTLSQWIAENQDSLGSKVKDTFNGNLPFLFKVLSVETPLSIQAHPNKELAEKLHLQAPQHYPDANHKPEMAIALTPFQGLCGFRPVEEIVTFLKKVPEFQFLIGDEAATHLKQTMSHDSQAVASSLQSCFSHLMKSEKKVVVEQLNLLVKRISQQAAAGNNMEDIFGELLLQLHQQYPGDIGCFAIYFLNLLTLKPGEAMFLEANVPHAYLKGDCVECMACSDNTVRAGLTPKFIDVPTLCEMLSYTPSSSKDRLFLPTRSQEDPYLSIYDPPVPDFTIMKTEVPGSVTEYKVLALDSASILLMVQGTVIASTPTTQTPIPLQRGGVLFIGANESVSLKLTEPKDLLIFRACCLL
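Test system: human PMI in coupled enzyme assay; Input: PMI at 15 ng/mL final; Medium: HEPES buffer, pH 7.4; Schedule: 20 min incubation at room temperature; Technique: resorufin fluorescence at Ex 544/Em 590 nm; Compound: 20 µM single dose; Probe or stimulus: Near-saturating mannose-6-phosphate, 1.0 mM.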
Lmaj promast: inhibitors of Leishmania major promastigote growth | Leishmania major promastigotes, resazurin fluorescence viability | inhibition, % at 10 µM | actives 9% (n = 200,000) | AID 1063; in the data active = inhibition above about 50%;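 note: promastigotes grown with compound for 44 hours at 28 °C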
WT yeast gro inh: growth inhibition of WT yeast, mitochondrial fusion screen; mitochondrial fusion phenotypic screen, WT strain; inhibition, % at 10 µM; actives 2.1% (n = 190,000); AID 1362; in the data active = inhibition above about 58%; tested in S. cerevisiae
Diaph act CS: diaphorase activation or chemical reduction counter-screen. Diaphorase/resazurin coupled assay, resorufin fluorescence, 16 min; active compounds read high; 1 = vehicle wells, 0 = NADH-free wells. activation factor at 20 µM. actives 0.005% (n = 190,000). AID 1229;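 active = diaphorase activity raised at least twofold by the compound at 20 µM; inactive = activation factor below 2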
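Assay system: bacterial diaphorase enzyme (C. kluyveri) / Input: enzyme 0.07 U/mL final / Medium: 50 mM HEPES pH 7.4 with 4.542 mM MgCl2, 0.005% Tween 20 / Doses: single compound dose of 20 µM, 1% DMSO final / Incubation: 16 min enzyme reaction, ambient temperature / Signal: fluorescence, excitation 544 nm and emission 590 nm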
PMI activator: increases human mannose-6-phosphate isomerase activity; AID 1214; purified human PMI, coupled resazurin fluorescence, 20 min; active compounds read high; 1 = vehicle control, 0 substrate-free wells; actives 0.005% (n = 190,000); P34949; activation factor at 20 µM;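 active = activation factor of 2 or more at 20 µM, relative to plate controls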
* = called active by the depositor.

`CCCCNc1nc2ccccc2n1CC(=O)Nc1c(C)cccc1CC` gave PMI act satM6P 1, Lmaj promast 11.8, WT yeast gro inh 0.1, Diaph act CS 1 and PMI activator 1.1.
OC(CN1CCOCC1)c1ccc(F)cc1 (centres undefined) was read as PMI act satM6P 1, Lmaj promast 0.7, WT yeast gro inh 7.2, Diaph act CS 0.9 and PMI activator 1.1.
For N#CC(C(=O)NC1CCCCC1)c1nc2ccccc2nc1N1CCN(c2ccc(F)cc2)CC1 (centres undefined) the results were PMI act satM6P 1, Lmaj promast -4.8, WT yeast gro inh 15.4, Diaph act CS 0.9 and PMI activator 0.9.
For O=S(=O)(c1ccccc1)c1cnc(-c2cccnc2)nc1-c1ccccc1 the results were PMI act satM6P 1, Lmaj promast 3.1, WT yeast gro inh 8.0, Diaph act CS 1 and PMI activator 1.
`COc1ccc(C2CC(c3ccccc3)=NN2C(=O)COC(=O)C2(C)CC2(Cl)Cl)cc1` (centres undefined) gave PMI act satM6P 0.9, Lmaj promast 60.4*, WT yeast gro inh 72.2*, Diaph act CS 0.8 and PMI activator 0.8.
For COc1ccc(-n2c(C)cc(C(=O)CCl)c2C)cc1 the results were PMI act satM6P 1, Lmaj promast 100.6*, WT yeast gro inh 32.3, Diaph act CS 0.9 and PMI activator 1.1.
For CSc1ccc(CN2CCC(O)CC2)cc1 the results were Lmaj promast 80.8* and WT yeast gro inh 16.4.
For COc1ccc(Cl)cc1NC(=O)CN1CCC(n2nnc3cc(C)ccc32)CC1 the results were PMI act satM6P 1, Lmaj promast 22.7, WT yeast gro inh -0.5, Diaph act CS 0.9 and PMI activator 1.
For CCOC(=O)c1cc(-c2ccc(C)cc2)nc2nc(SC)[nH]c(=O)c12 the results were PMI act satM6P 1.1, Lmaj promast 56.0*, WT yeast gro inh -14.3, Diaph act CS 1 and PMI activator 1.1.
CC(C)CCN(C(=O)Nc1ccccc1)C(C)c1cccs1 (centres undefined) was read as PMI act satM6P 1, Lmaj promast 83.3*, WT yeast gro inh 16.8, Diaph act CS 0.9 and PMI activator 1.
Screening COc1ccc(/C=C/C(=O)c2nc3ccccc3n2CC(=O)c2ccc(OC)cc2)cc1 returned PMI act satM6P 0.8, Lmaj promast 75.1*, WT yeast gro inh 3.5, Diaph act CS 0.8 and PMI activator 0.9.
For Cc1ccc2cccc(OCC(=O)Nc3ccc4c(c3)OCO4)c2n1 the results were PMI act satM6P 0.8, Lmaj promast 2.8, WT yeast gro inh 10.9, Diaph act CS 0.9 and PMI activator 1.
Screening CCCn1c2ccc(/C(C)=N\O)cc2c2cc(/C(C)=N/O)ccc21 returned PMI act satM6P 0.8, Lmaj promast 59.4*, WT yeast gro inh -35.6, Diaph act CS 0.7 and PMI activator 0.9.
Screening Cc1ccc(NC(=O)CSc2ncn(-c3ccccc3)n2)cc1C returned PMI act satM6P 1.1, Lmaj promast 97.4*, WT yeast gro inh 6.1, Diaph act CS 0.9 and PMI activator 1.
`Cc1nc2c(Br)cc(Br)cc2cc1O` gave PMI act satM6P 1, Lmaj promast -4.6, WT yeast gro inh 36.8, Diaph act CS 0.9 and PMI activator 1.
`O=C(NNC(=S)NC(=O)c1ccco1)c1ccc(NC(=O)c2ccccc2)cc1` gave PMI act satM6P 1.3, Lmaj promast 95.6*, WT yeast gro inh -26.6, Diaph act CS 0.7 and PMI activator 1.1.
For Cc1nn(-c2ccccc2)c(N2CCCC2)c1/C=N/NC(=S)Nc1ccccc1F the results were PMI act satM6P 1.1, Lmaj promast 10.2, WT yeast gro inh 37.1, Diaph act CS 1 and PMI activator 1.
CC[n+]1c(/C=C(\C)OC)sc2ccccc21 was read as PMI act satM6P 1, Lmaj promast 19.3, WT yeast gro inh 4.4, Diaph act CS 0.8 and PMI activator 0.9.
Screening COc1cc(C)c(Br)cc1S(=O)(=O)NCCCN1CCOCC1 returned PMI act satM6P 1, Lmaj promast 75.1*, WT yeast gro inh 13.1, Diaph act CS 1 and PMI activator 1.1.
N=c1n(Cc2ccccc2)c2ccccc2n1Cc1ccccc1 was read as PMI act satM6P 0.9, Lmaj promast 98.8*, WT yeast gro inh 11.0, Diaph act CS 1 and PMI activator 1.
COC(=O)c1ccc(OCCCCN2CC(C)OC(C)C2)cc1 (centres undefined) was read as PMI act satM6P 1.1, Lmaj promast 95.6*, WT yeast gro inh 9.9, Diaph act CS 1.2 and PMI activator 1.1.
`COCCn1c(SCC(=O)N2CC(=O)Nc3ccccc32)nc2ccccc21` gave PMI act satM6P 1, Lmaj promast 51.7*, WT yeast gro inh 2.1, Diaph act CS 0.9 and PMI activator 1.
`O=C(OCc1ccccc1)N1CCCC1/C=C/CN1CCOCC1` (centres undefined) gave PMI act satM6P 1.1, Lmaj promast 81.9*, WT yeast gro inh -4.3, Diaph act CS 1 and PMI activator 1.
Cc1cc2nc(-c3ccc(SCC(=O)N4CCc5ccccc54)nc3)[nH]c2cc1C was read as PMI act satM6P 0.9, Lmaj promast 86.5*, WT yeast gro inh 18.1, Diaph act CS 1 and PMI activator 0.9.
Screening CN1CCN(NC(=O)c2cc(Br)ccc2Cl)CC1 returned PMI act satM6P 0.9, Lmaj promast -7.1, WT yeast gro inh -2.3, Diaph act CS 0.9 and PMI activator 0.9.
CCc1ccc(NC(=O)N(Cc2ccco2)C(C)c2cccs2)cc1 (centres undefined) was read as PMI act satM6P 0.9, Lmaj promast 69.7*, WT yeast gro inh 1.8, Diaph act CS 0.9 and PMI activator 0.9.
`Cc1cccc(N2CCN(Cc3nc(-c4cccc(Oc5ccccc5)c4)oc3C)CC2)n1` gave Lmaj promast 4.3 and WT yeast gro inh 34.2.
`O=C(Nc1cccs1)Nc1c(F)c(F)c(F)c(F)c1F` gave PMI act satM6P 1.1, Lmaj promast 55.1*, WT yeast gro inh 12.1, Diaph act CS 1 and PMI activator 1.
`O=C(CSc1nc(-c2ccc(F)cc2)cc(C(F)(F)F)n1)Nc1ccc2c(c1)OCO2` gave PMI act satM6P 0.9, Lmaj promast 28.4, WT yeast gro inh -13.7, Diaph act CS 0.8 and PMI activator 0.9.
`CC1CN(C(=O)c2ccc(COc3ccc4ccccc4c3)o2)CC(C)O1` (centres undefined) gave PMI act satM6P 0.6, Lmaj promast 0.0, WT yeast gro inh 7.0, Diaph act CS 0.8 and PMI activator 0.8.
